ChEMBL document CHEMBL1137702, “Identification of hydrolytically stable and selective P2Y(1) receptor agonists” (Eur J Med Chem, 2009)
Calls of active or inactive are those of the source. The rule behind the calls is not given here.

Columns and labels:
[1] = target: T1, Ectonucleotide pyrophosphatase/phosphodiesterase family member 3 (Homo sapiens) (UniProt O14638); experiment: Activity of human NPP3 expressed in human 293T cells assessed as drug hydrolysis at 100 uM after 20 mins by reverse-phase HPLC relative to p-nitrophenyl-thymidine-5-monophosphate; assay type: cell-based; parameters: scale not given: the % may be the effect or the level left
T1 sequence (whole entry): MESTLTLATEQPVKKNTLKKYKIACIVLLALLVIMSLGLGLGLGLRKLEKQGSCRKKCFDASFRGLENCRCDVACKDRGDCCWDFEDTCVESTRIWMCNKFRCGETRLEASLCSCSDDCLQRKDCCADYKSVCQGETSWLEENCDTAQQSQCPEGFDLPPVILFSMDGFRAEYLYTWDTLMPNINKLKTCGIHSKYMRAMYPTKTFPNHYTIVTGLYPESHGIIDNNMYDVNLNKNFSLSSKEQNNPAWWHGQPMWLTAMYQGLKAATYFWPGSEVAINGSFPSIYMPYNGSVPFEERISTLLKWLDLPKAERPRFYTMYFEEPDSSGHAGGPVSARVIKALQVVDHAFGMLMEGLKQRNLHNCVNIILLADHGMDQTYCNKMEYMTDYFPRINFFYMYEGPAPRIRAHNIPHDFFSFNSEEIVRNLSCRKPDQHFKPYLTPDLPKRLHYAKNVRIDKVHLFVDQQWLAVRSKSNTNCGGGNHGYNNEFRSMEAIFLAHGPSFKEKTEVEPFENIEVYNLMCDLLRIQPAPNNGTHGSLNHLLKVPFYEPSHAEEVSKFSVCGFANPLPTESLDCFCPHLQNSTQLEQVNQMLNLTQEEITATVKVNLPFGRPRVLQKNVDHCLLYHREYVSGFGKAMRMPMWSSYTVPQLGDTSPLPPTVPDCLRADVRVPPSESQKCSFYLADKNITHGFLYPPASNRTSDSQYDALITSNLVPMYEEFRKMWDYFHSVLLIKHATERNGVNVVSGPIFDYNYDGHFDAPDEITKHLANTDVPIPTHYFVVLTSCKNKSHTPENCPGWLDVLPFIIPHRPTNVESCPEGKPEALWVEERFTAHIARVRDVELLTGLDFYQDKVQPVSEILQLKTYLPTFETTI
Summary of the method: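 Crude extract of 293T cells transfected with human NPP1 or NPP3, pre-incubated 3 min at 37 °C in 1 mM CaCl2, 140 mM NaCl, 5 mM KCl, 50 mM Tris pH 8.5. Substrate at 100 µM final for 20 min, stopped in ice-cold perchloric acid and neutralized with KOH. Loss of analogue quantified by reverse-phase HPLC with ion-pair phosphate mobile phase pH 7.0. pnp-TMP (p-nitrophenol at 410 nm) served as the 100% reference.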

[2] = target: P2Y purinoceptor 6 (Rattus norvegicus) (UniProt Q63371); experiment: Agonist activity at rat P2Y6 receptor expressed in human 1321N1 cells assessed as increase in intracellular calcium concentration at 100 uM by dual-excitation spectrofluorimetric analysis; assay type: functional, cell-based
Chain of P2Y purinoceptor 6 (Rattus norvegicus) (Q63371 whole entry): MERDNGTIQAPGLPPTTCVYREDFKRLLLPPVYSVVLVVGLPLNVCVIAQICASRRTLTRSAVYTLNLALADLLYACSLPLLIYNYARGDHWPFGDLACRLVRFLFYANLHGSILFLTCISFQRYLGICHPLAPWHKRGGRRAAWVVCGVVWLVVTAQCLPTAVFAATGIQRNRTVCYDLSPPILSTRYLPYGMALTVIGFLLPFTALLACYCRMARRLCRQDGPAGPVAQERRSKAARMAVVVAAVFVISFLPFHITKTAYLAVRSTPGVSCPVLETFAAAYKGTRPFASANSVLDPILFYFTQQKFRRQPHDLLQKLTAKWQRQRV

[3] = target: P2Y purinoceptor 1 (Meleagris gallopavo) (UniProt P49652); experiment: Antagonist activity at turkey P2Y1 receptor expressed in human 1321N1 cells assessed as inhibition of 2-MeS-ADP-induced increase in intracellular calcium concentration by dual-excitation spectrofluorimetric analysis; assay type: functional, cell-based
Chain of P2Y purinoceptor 1 (Meleagris gallopavo) (P49652 whole entry): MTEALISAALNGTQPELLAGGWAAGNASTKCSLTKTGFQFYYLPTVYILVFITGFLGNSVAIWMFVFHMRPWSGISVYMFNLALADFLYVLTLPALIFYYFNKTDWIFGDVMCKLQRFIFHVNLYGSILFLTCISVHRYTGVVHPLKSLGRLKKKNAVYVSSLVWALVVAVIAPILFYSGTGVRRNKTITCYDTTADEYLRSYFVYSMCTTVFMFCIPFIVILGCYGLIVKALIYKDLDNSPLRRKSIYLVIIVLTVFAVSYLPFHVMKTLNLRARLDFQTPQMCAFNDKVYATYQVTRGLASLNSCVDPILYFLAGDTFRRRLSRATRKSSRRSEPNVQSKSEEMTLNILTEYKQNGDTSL
Summary of the method: (§1)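 Fura-2-loaded suspensions of stably transfected 1321N1 cells were assayed at 37 °C in HEPES-buffered saline pH 7.4 with 1 mM Ca2+ and Mg2+. […] [Ca2+]i was read by dual-excitation spectrofluorometry.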

[4] = target: P2Y purinoceptor 4 (Homo sapiens, UniProt P51582); experiment: Antagonist activity at human P2Y4 receptor expressed in human 1321N1 cells assessed as inhibition of UTP-induced increase in intracellular calcium concentration by dual-excitation spectrofluorimetric analysis; assay type: functional, cell-based; summary of the method: as §1
Chain of P2Y purinoceptor 4 (P51582 whole entry): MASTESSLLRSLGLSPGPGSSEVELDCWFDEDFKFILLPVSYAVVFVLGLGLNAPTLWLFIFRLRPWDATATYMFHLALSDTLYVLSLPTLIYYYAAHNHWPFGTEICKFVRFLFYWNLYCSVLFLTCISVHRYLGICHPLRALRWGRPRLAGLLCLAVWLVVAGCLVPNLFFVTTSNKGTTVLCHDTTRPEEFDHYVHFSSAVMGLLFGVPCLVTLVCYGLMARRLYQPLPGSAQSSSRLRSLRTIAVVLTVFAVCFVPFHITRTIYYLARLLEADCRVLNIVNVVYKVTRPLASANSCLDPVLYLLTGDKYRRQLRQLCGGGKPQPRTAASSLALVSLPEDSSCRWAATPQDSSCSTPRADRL

[5] = target: P2Y purinoceptor 6 (Rattus norvegicus) (UniProt Q63371); experiment: Antagonist activity at rat P2Y6 receptor expressed in human 1321N1 cells assessed as inhibition of UDP-induced increase in intracellular calcium concentration by dual-excitation spectrofluorimetric analysis; assay type: functional, cell-based; summary of the method: as §1
[6] = target: T2, Ectonucleoside triphosphate diphosphohydrolase 2 (Homo sapiens) (UniProt Q9Y5L3); experiment: Inhibition of human NTPDase 2 expressed in human 293T cells; assay type: cell-based
T2 sequence (whole entry): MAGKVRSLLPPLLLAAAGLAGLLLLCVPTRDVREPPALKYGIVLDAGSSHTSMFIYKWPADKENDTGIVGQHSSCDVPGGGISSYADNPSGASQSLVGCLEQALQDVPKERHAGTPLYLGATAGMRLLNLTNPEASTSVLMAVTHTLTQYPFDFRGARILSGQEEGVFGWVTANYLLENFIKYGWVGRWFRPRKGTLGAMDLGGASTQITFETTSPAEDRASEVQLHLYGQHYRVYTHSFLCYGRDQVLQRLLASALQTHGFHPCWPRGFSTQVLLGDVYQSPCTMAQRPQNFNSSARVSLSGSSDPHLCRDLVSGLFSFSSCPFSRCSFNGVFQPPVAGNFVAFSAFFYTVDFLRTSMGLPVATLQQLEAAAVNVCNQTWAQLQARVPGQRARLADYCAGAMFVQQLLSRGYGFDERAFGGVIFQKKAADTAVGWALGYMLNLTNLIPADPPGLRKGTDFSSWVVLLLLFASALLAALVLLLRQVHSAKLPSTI

[7] = target: P2Y purinoceptor 1 (Meleagris gallopavo) (UniProt P49652); experiment: Agonist activity at turkey P2Y1 receptor expressed in human 1321N1 cells assessed as increase in intracellular calcium concentration by dual-excitation spectrofluorimetric analysis; assay type: functional, cell-based

SMILES | Activity [1] [%] | Activity [2] | Activity [3] | Activity [4] | Activity [5] | Activity [6] | Activity [7]
CSc1nc(N)c2ncn([C@@H]3O[C@H](COP(=O)(O)OP(=O)(O)CP(=O)(O)O)[C@@H](O)[C@H]3O)c2n1 | 10 | Active | inactive | inactive | inactive | inactive | 
BP(=O)(OC[C@H]1O[C@@H](n2cnc3c(N)ncnc32)[C@H](O)[C@@H]1O)OP(=O)(O)CP(=O)(O)O (stereo not given in full) | 0 |  |  | inactive | inactive | inactive | inactive
BP(=O)(OC[C@H]1O[C@@H](n2cnc3c(N)ncnc32)[C@H](O)[C@@H]1O)OP(=O)(O)CP(=O)(O)O (single isomer, unassigned; diastereomer B) | 3 | Active | inactive | inactive | inactive | inactive | inactive

The remaining lines, values ahead:

Activity [1] [%] | Activity [2] | Activity [3] | Activity [4] | Activity [5] | Activity [6] | Activity [7] | SMILES
9.9 |  | inactive | inactive | inactive | inactive | inactive | BP(=O)(OC[C@H]1O[C@@H](n2cnc3c(N)nc(SC)nc32)[C@H](O)[C@@H]1O)OP(=O)(O)CP(=O)(O)O (single isomer, unassigned; diastereomer A)
0 | Active | inactive | inactive | inactive | inactive |  | BP(=O)(OC[C@H]1O[C@@H](n2cnc3c(N)nc(SC)nc32)[C@H](O)[C@@H]1O)OP(=O)(O)CP(=O)(O)O (single isomer, unassigned; diastereomer B)
